Data from PMC11364517 (Neuron, 2024).

Experiments:
[1] = tested on: GRABNE2h; test: Ligand selectivity of GRABNE2h expressed in HEK293T cells; assay type: cell-based; conditions: for fluorescence response of GRABNE2h to the ligand: HEK293T cells, trace amines and NE metabolites in full doses (Fig. S2C, S2D)
[2] = tested on: GRABNE2m; test: Ligand selectivity of GRABNE2m expressed in HEK293T cells; assay type: cell-based; conditions: for fluorescence response of GRABNE2m to the ligand: HEK293T cells, trace amines and NE metabolites in full doses (Fig. S2C, S2D)
[3] = tested on: optogenetically evoked NE release in the LC; test: Fiber photometry in the LC of freely moving TH-Cre mice during optogenetic; assay type: in vivo; conditions: i.p. injection; GRABNE2m and GRABNE2h
Summary of the method: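 Mice received hSyn-GRABNE2m or NE2h AAV plus Cre-dependent C1V1-YFP AAV (1 × 10¹³ genomic copies per ml) in the LC at 100 nl/min, 500 nl, under Avertin (500 mg/kg i.p.) or 1.5% isoflurane. LC fibres (105/125 μm) were implanted four weeks later. Photometry used a 473-nm laser, 25 μW at the fibre tip. Test compound was given i.p.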

[4] = tested on: GRABNE2m; conditions: read-out: apparent affinity values (EC50); n = 3
[5] = tested on: GRABNE2h; conditions: read-out: apparent affinity values (EC50); n = 3

Structure (SMILES)	fluorescence response of GRABNE2h to the ligand [1]	fluorescence response of GRABNE2m to the ligand [2]	further results
CC(C)NCC(O)c1ccc(O)c(O)c1 (stereo not shown) [isoprenaline]	do not respond	do not respond	–
CCc1cc(Cl)c(OC)c(C(=O)NC[C@@H]2CCCN2CC)c1O [eticlopride]	–	–	effect on decay kinetics of the optogenetically evoked response [3]: no effect
COC(=O)[C@@H]1[C@H]2C[C@H]3c4[nH]c5ccccc5c4CCN3C[C@@H]2CC[C@@H]1O [yohimbine]	–	–	block of the NE-induced response of GRABNE2h ([1]; HEK293T cells (Fig. S2D)): blocked; block of the NE-induced response of GRABNE2m ([2]; HEK293T cells (Fig. S2D)): blocked
NCCCC(=O)O [γ-aminobutyric acid]	do not respond	do not respond	–
COc1cc(C(O)CN)ccc1O (stereo not shown) [normetanephrine]	not respond	not respond	–
NCCc1ccc(O)c(O)c1 [DA, dopamine]	–	–	EC50 [4]: 20 µM; EC50 [5]: 9 µM
CC(=O)OCC[N+](C)(C)C [acetylcholine]	do not respond	do not respond	–
NCCc1c[nH]c2ccc(O)cc12 [serotonin]	do not respond	do not respond	–
NCCc1ccccc1 [phenethylamine]	not respond	not respond	–
Fc1ccc(C(OCCN2CCN(CCCc3ccccc3)CC2)c2ccc(F)cc2)cc1 [GBR-12909]	–	–	effect on decay kinetics of the optogenetically evoked response [3]: no effect
COc1cc(C(O)CO)ccc1O (stereo not shown) [3-methoxy-4-hydroxyphenylglycol]	not respond	not respond	–
Nc1ncnc2c1ncn2[C@@H]1O[C@H](CO)[C@@H](O)[C@H]1O [adenosine]	do not respond	do not respond	–
NC[C@H](O)c1ccc(O)c(O)c1 [NE, norepinephrine]	–	–	EC50 [4]: 0.38 µM; EC50 [5]: 0.19 µM
N[C@@H](CCC(=O)O)C(=O)O [glutamate, L-Glutamic acid]	do not respond	do not respond	–
NCCc1c[nH]cn1 [histamine]	do not respond	do not respond	–
NCC(O)c1ccc(O)cc1 (stereo not shown) [octopamine]	not respond	not respond	–
COc1cc(C(O)C(=O)O)ccc1O (stereo not shown) [vanillylmandelic acid]	not respond	not respond	–
NCCc1ccc(O)cc1 [tyramine]	not respond	not respond	–
